We go through 1 molecule from ChEMBL document CHEMBL4765360, “Design, synthesis and biological evaluation of novel potent STAT3 inhibitors based on BBI608 for cancer therapy” (Eur J Med Chem, 2020).

Molecules are shown by their SMILES. Activity calls are given as the source filed them. The calls are words filed in the database; no cut-off is given here.

Data set [1] has as its system MDA-MB-231. In words: Antitumor activity against human MDA-MB-231 cells xenografted in BALB/c mouse assessed reduction in tumor weight at 5 mg/kg, ip administered once daily for 21 days and measured on day 21 relative to control. It counts as functional. Particulars: MDA-MB-231, ip, 504 h, time 21 day. In short, it runs like this:
(§1)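 Female BALB/c nude mice, 5 weeks old (16–18 g), were given 5×10^6 MDA-MB-231 cells subcutaneously. At ~50 mm³, mice were randomized to three groups (n=6): vehicle, 5 or 10 mg/kg i.p. daily for 21 days. Tumor volume (length×width²/2) was measured every 3 days and body weight recorded. Tumors were excised and weighed at the end. TGI derived versus control; mean ± SEM.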

Data set [2] deals with MDA-MB-231. The data set can be described thus: Induction of cell cycle arrest in human MDA-MB-231 cells assessed as G2/M phase accumulation at 2 uM incubated for 24 hrs by PI staining based flow cytometry analysis (reference value: 15.80 %). The class given is functional.
The subject of data set [3] is MDA-MB-231. The data set can be described thus: Induction of apoptosis in human MDA-MB-231 cells incubated for 24 hrs by annexin V-FITC and PI staining based flow cytometry analysis. As to conditions: dose 1-4 µM. It counts as functional, cell-based.
The next data set deals with HepG2. The data set can be described thus: Antiproliferative activity against human HepG2 cells overexpressed STAT3 assessed as reduction in cell growth incubated for 48 hrs by CCK-8 assay. The class given is functional, cell-based. As to conditions: HepG2, 48 h. The gist of the method:
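Cells seeded at 5000-7000/well and allowed to settle for 8 h at 37 °C, 5% CO2. Graded compound concentrations were then added in triplicate (DMSO <0.1%) for 48 h. Medium was replaced with 10% CCK-8 for 4 h (MDA-MB-231, MDA-MB-468) or 1 h (HepG2), and A450 was read. IC50 is mean ± SD of at least three independent experiments. HepG2 was grown in high-glucose DMEM with 10% FBS.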

Data set [4] concerns MDA-MB-231. In words: Induction of cell cycle arrest in human MDA-MB-231 cells assessed as G2/M phase accumulation at 4 uM incubated for 24 hrs by PI staining based flow cytometry analysis (reference value: 15.80 %). It counts as functional.
For data set [5], the system named is MDA-MB-231. In words: Induction of apoptosis in human MDA-MB-231 cells assessed as necrotic cells at 1 uM incubated for 24 hrs by annexin V-FITC and PI staining based flow cytometry analysis (reference value: 0.23 %). The class given is functional.
The subject of data set [6] is MDA-MB-231. The data set can be described thus: Induction of apoptosis in human MDA-MB-231 cells assessed as early apoptotic cells at 4 uM incubated for 24 hrs by annexin V-FITC and PI staining based flow cytometry analysis (reference value: 2.69 %). It counts as functional.
For data set [7], the target named is T1, Signal transducer and activator of transcription 3 (Homo sapiens, UniProt P40763). In words: Inhibition of STAT3 in human MDA-MB-231 cells assessed as reduction in Cyclin D1 expression incubated for 24 hrs by Western blot analysis. It counts as cell-based. As to conditions: dose 0.75-3 µM. The gist of the method: (§2)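 MDA-MB-231 cells treated with a range of concentrations for 24 h. RIPA lysates with PMSF, 40 µg protein/lane, on 10% SDS-PAGE, then PVDF. Blocked in 5% milk/TBST for 2 h. Primary antibodies to STAT3, p-STAT3(Y705), STAT1, p-STAT1(Y701), c-Myc and Cyclin D1 overnight at 4 °C; GAPDH as loading control. HRP secondary for 1 h; ECL detection.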

The test system of data set [8] is MDA-MB-231. The data set can be described thus: Induction of cell cycle arrest in human MDA-MB-231 cells assessed as G0/G1 phase accumulation at 1 uM incubated for 24 hrs by PI staining based flow cytometry analysis (reference value: 57.99 %). It counts as functional.
The subject of data set [9] is MDA-MB-231. The data set can be described thus: Effect on STAT1 expression in human MDA-MB-231 cells at 0.75 to 3 uM incubated for 24 hrs by Western blot analysis. As to conditions: dose 0.75-3 µM. The class given is functional, cell-based. In short, it runs like this: as §2
Data set [10] deals with MDA-MB-231. In words: Induction of apoptosis in human MDA-MB-231 cells assessed as late apoptotic cells at 2 uM incubated for 24 hrs by annexin V-FITC and PI staining based flow cytometry analysis (reference value: 3.72 %). It counts as functional.
Data set [11] addresses T1, Signal transducer and activator of transcription 3. The data set can be described thus: Inhibition of STAT3 in human MDA-MB-231 cells assessed as reduction in STAT3 Y705 phosphorylation in nucleus at 3 uM incubated for 24 hrs by immunofluorescence staining based fluorescence microscopy. The class given is subcellular. In short, it runs like this: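 MDA-MB-231 cells at 1×10^4 per dish, adhered overnight, then exposed to 3.0 µM for 24 h. Fixed in 4% paraformaldehyde and permeabilized with 0.5% Triton X-100. Blocked in 5% BSA for 1 h. Anti-p-STAT3 primary overnight at 4 °C, then Alexa Fluor 546 anti-rabbit for 1 h at RT. Hoechst nuclear stain; imaged by fluorescence microscopy.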

Data set [12] can be described thus: Toxicity in BALB/c mouse xenografted with human MDA-MB-231 cells assessed as effect on body weight loss at 5 to 10 mg/kg, ip administered once daily for 21 days and measured for 21 days. The class given is organism-based. As to conditions: in vivo, 504 h, dose 5-10 mg/kg/day, time 21 day. The gist of the method:
as §1

For data set [13], the system named is MDA-MB-231. The data set can be described thus: Induction of apoptosis in human MDA-MB-231 cells assessed as late apoptotic cells at 1 uM incubated for 24 hrs by annexin V-FITC and PI staining based flow cytometry analysis (reference value: 3.72 %). It counts as functional.
Data set [14] addresses T1, Signal transducer and activator of transcription 3. The data set can be described thus: Inhibition of STAT3 in human MDA-MB-231 cells assessed as reduction in c-myc expression incubated for 24 hrs by Western blot analysis. It counts as cell-based. Particulars: dose 0.75-3 µM. The gist of the method: as §2
Another data set relates to Mus musculus. The data set can be described thus: In vivo inhibition of STAT3 in BALB/c mouse xenografted with human MDA-MB-231 cells assessed as reduction in STAT3 Y705 phosphorylation in tumor tissue at 10 mg/kg, ip administered once daily for 21 days and measured on day 21 by immunofluorescent staining based fluorescence microscopy. It counts as functional, organism-based. Particulars: dose 10.0 mg/kg/day, time 21.0 day. In short, it runs like this: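 Tumors from the xenograft study (10 mg/kg i.p. daily, 21 days) were sectioned and fixed. Sections were stained with anti-p-STAT3 overnight at 4 °C, then Cy3 anti-rabbit secondary for 40 min at 37 °C. Nuclei stained with DAPI; imaged by fluorescence microscopy. Mean ± SEM, n=4.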

For data set [15], the system named is MDA-MB-231. In words: Induction of apoptosis in human MDA-MB-231 cells assessed as early apoptotic cells at 1 uM incubated for 24 hrs by annexin V-FITC and PI staining based flow cytometry analysis (reference value: 2.69 %). It counts as functional.

T1 sequence (P40763 whole entry): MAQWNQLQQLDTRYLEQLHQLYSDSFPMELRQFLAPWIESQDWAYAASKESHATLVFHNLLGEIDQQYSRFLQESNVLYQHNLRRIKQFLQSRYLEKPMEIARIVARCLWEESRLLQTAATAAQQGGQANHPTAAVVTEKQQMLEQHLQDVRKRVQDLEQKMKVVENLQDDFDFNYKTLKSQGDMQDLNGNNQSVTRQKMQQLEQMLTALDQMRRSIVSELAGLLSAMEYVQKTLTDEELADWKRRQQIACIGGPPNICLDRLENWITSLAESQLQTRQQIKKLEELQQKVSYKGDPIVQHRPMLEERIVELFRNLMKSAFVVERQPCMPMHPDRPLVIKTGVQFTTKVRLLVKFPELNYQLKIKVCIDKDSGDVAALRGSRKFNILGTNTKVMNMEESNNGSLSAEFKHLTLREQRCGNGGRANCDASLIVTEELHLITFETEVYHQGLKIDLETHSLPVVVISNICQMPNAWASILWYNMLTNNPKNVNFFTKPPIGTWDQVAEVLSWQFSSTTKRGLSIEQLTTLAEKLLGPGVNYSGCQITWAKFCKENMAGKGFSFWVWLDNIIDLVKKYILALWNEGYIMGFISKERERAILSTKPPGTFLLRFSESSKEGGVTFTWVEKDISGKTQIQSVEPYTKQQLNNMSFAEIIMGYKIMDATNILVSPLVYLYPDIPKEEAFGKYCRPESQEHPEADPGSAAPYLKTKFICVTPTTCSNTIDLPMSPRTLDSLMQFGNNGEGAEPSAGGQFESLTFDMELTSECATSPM

In turn, `COc1ccc(NC2=CC(=O)c3cc(C(C)=O)oc3C2=O)cc1` had an inhibition in vivo at 5 mg/kg/day in the data set on MDA-MB-231 [1] of 26%. The Activity is 13.3% in the data set with MDA-MB-231 [2]; “Dose-dependent effect” with MDA-MB-231 [3]; 7.52% with MDA-MB-231 [4]; 0.41% with MDA-MB-231 [5]; 10.25% in the data set with MDA-MB-231 [6]; 49.42% in the data set with MDA-MB-231 [8]. The Activity with MDA-MB-231 [10] is on record as 12.69%; in data set [12], “Non-Toxic”; in the data set with MDA-MB-231 [13], 6.51%; in the data set on MDA-MB-231 [15], 5.21%. In the data set on HepG2, the IC50 stood at 1.24 µM. Further, the inhibition entry in [7] and in data set [14] was “Dose-dependent effect” in each case. In addition, the result with MDA-MB-231 [9] was inactive. Also, the inhibition result (in data set [11]; in the data set with Mus musculus) was “Active” throughout.
